An excerpt weighted towards active compounds, which were near 9.8% of everything screened.
WT yeast gro inh = growth inhibition of WT yeast, mitochondrial fusion screen. mitochondrial fusion phenotypic screen, WT strain. inhibition, % at 10 µM. 2.1% of 190,000 active. AID 1362; in the data active means inhibition above about 58%; tested in S. cerevisiae
m-calpain inh = blocks pig calpain II enzyme activity | purified calpain II, fluorogenic peptide substrate, 30 min | inhibition, % at 16 µM | 0.37% of 220,000 active | AID 1236;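 active means inhibition above about 50%, limit read from the data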
PMI act = activators of human phosphomannose isomerase; P34949; purified human PMI, coupled resazurin fluorescence, 20 min; stronger effect = higher value; 1 = vehicle control, 0 substrate-free wells; activation factor at 20 µM; 0.005% of 190,000 active;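 active means activation factor of 2 or more at 20 µM, relative to plate controls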
Lmaj promast = Leishmania major promastigote growth inhibition | 9% of 200,000 active | AID 1063 | Leishmania major promastigotes, resazurin fluorescence viability | inhibition, % at 10 µM; in the data active means inhibition above about 50%;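 further: promastigotes grown with compound for 44 hours at 28 °C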
Rad51 HR inh = blocks human Rad51 in homologous recombination. hRad51 DNA strand exchange, fluorescence dequenching. inhibition, % at 10 µM. 0.085% of 200,000 active. Q06609. AID 1385;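 active means inhibition above 40% at the single screening dose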;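 further: 0% = DMSO control wells and 100% = blanks with heterologous ssDNA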
Target sequence (Q06609 whole entry, looked up): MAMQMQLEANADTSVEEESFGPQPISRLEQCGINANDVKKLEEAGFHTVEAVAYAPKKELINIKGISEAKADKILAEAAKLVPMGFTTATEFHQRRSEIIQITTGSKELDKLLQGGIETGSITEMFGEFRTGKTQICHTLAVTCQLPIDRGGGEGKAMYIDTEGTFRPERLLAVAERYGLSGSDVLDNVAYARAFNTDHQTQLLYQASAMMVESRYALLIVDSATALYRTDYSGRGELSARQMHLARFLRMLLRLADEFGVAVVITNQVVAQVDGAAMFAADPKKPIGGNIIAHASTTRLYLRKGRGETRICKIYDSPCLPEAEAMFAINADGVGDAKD
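System: human Rad51 nucleoprotein filaments preassembled on unlabelled ssDNA. Reagent: labelled 47-mer dsDNA for strand exchange. Schedule: 30-min compound preincubation and 15-min exchange, both room temperature. Measured by: FRET fluorescence dequenching, excitation 485 nm, emission 520 nm. Read-out: Fluorescence-based percent inhibition, control- and blank-normalised. Benchmarks: plate controls and plate blanks.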
PMI act satM6P = PMI (human) activation, high substrate | coupled PMI enzyme assay, resazurin fluorescence, 20 min; stronger effect = higher value; 1 = untreated enzyme, 0 = substrate-free blank | 0.34% of 190,000 active | activation factor at 20 µM | AID 1216;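 active means activation factor of 2 or more at 20 µM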
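Test system: human phosphomannose isomerase with PGI, G6PDH, diaphorase coupling enzymes; amount: 15 ng/mL PMI; incubation: enzyme reaction with compound 20 min at room temperature; technique: resorufin fluorescence (Ex 544/Em 590 nm) from resazurin via diaphorase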
* hit, by the source's call; · = no result given.

SMILES	WT yeast gro inh	m-calpain inh	PMI act	Lmaj promast	Rad51 HR inh	PMI act satM6P
C=CCNC(=O)NC(=O)COC(=O)/C(C#N)=C/c1ccc(OC)cc1	-9.3	14.5	1	-0.9	-37.9	1
Cc1cc(C)c2sc(N(CCN(C)C)C(=O)c3c(F)cccc3F)nc2c1	61.9*	-12.7	1.1	25.5	6.3	1.1
CCOC(=O)N1CCN(CCC(=O)Nc2cc(OC)cc(OC)c2)CC1	8.0	20.6	1	51.5*	7.4	1
Cc1nnsc1C(=O)Nc1cc(Cl)ccc1Cl	-17.1	-17.5	1	-0.7	11.8	0.9
CN1CCCN(Cc2ccc(Cl)cc2Cl)CC1	·	-12.2	1.1	97.8*	14.8	1.2
O=c1c2ccc(Cl)cc2nc(-c2cccc(C(F)(F)F)c2)n1O	12.0	7.6	1	98.5*	14.9	1
O=c1cc(CN2CCN(C/C=C/c3ccccc3)CC2)c2cc(O)c(-c3ccccc3)cc2o1	84.2*	-2.0	1.1	79.7*	·	1
CCCCc1ccc(NS(=O)(=O)c2cccs2)cc1	-0.3	1.6	0.9	13.9	1.3	0.9
O=C(NNC1CC(=O)N(c2cccc(Cl)c2)C1=O)c1cccs1 (stereo not drawn)	0.2	-4.5	1.2	63.3*	4.6	1.1
COc1ccc(CNC(=S)Nc2ccccc2-c2ccccc2)cc1	48.2	24.6	1	23.9	-3.4	1
COc1ccc(S(=O)(=O)N2CCCCC2)cc1NC(=O)CN(C)C1CCCCC1	2.9	53.0*	1	4.3	-6.8	1
OC(CSc1ccc(F)cc1)CN1CCN(c2ccccc2)CC1 (stereo not drawn)	6.1	-14.0	1.2	68.3*	3.9	1.1
Cc1ccc(S(=O)(=O)NC(=O)NCCc2ccccc2)cc1	-7.6	1.4	1.1	2.5	·	1.1
COc1ccc(C/C(N)=N/OC(C)=O)cc1OC	3.3	12.5	1.1	41.6	11.1	1
Cc1ccccc1NC(=S)N(C)Cc1cn(C)c2ccccc12	4.8	4.0	0.9	63.1*	11.0	1
CCC(=O)c1ccc(CCCCCC(=O)O)s1	3.0	-14.4	0.9	-3.1	·	0.9
COC(=O)CSc1nc2cc3c(cc2cc1C)OCO3	70.2*	-9.6	·	10.7	-11.2	·
Cc1nnc(N/N=C/c2ccco2)n1N	-23.5	-32.0	0.8	-4.1	5.2	0.4
CC(C)CCc1noc(CN(C)CC2CCN(Cc3ccccc3)CC2)n1	11.4	-8.7	0.9	82.7*	-7.3	1
COc1ccc(C(=O)NNC(=O)c2ccc(C)cc2)cc1S(=O)(=O)N1CCCC1	-4.1	-12.1	0.9	-7.0	8.1	0.9
COc1ccc(/C=C/C(=O)Nc2cccc(F)c2)cc1S(=O)(=O)N1CCOCC1	2.0	36.1	0.9	50.1*	-6.7	0.9
Cc1ccc2sc(C)[n+](CCC(C)S(=O)(=O)[O-])c2c1 (stereo not drawn)	-3.6	-5.2	1	37.2	·	1.1
COc1cc(/C=C/C(=O)O)cc(S(=O)(=O)N2CCc3ccccc3C2)c1OC	2.3	-13.3	1	-2.7	1.1	1
Nc1ccccc1C(=O)N/N=C1\C2CN3CCN(C2)CC1(c1ccccc1)C3	0.2	-216.3	1	21.8	·	1
CC1=NN(c2ccccc2)C(=O)C1N=Nc1ccc(C)cc1 (stereo not drawn)	7.0	-4.4	1.1	-1.3	-12.5	1
SMILES	WT yeast gro inh	m-calpain inh	PMI act	Lmaj promast	Rad51 HR inh	PMI act satM6P
Cc1ccc(S(=O)(=O)N2CCC(C(=O)NCCN3CCCCCC3)CC2)cc1	15.1	-16.1	1	100.0*	4.1	1
Cc1ccc(S(=O)(=O)Nc2nc3ccccc3nc2N2CCN(c3ccccc3F)CC2)cc1	7.2	-42.5	0.9	35.4	0.2	1
CCCCNC(=S)N/N=C/c1ccccc1F	16.9	72.0*	1	-9.2	11.8	1.1
O=C(O)/C=C/C(=O)Nc1cc(F)ccc1F	·	-12.5	·	·	·	·
Cc1cc(Br)ccc1OCC(=O)NNC(=O)Cc1ccccc1	-4.8	2.5	1	-6.4	·	0.9
c1ccc(CCn2c(C3CC3)nc3ccccc32)cc1	-5.3	20.4	1.1	62.9*	-5.2	1
Cc1ccc(/C=N/n2cnc3sc(-c4ccccc4)cc3c2=O)o1	86.0*	19.0	0.9	1.1	8.4	1
COc1ccc(C(=O)NNC(=O)c2ccccn2)cc1	55.6	6.5	0.9	26.5	-9.7	0.9
O=C(Nc1ccc(F)cc1)Nc1cc(OCC(F)(F)F)cc(OCC(F)(F)F)c1	20.3	25.4	0.9	98.8*	-8.1	0.9
CC(=O)NCc1ccc(C(=O)CCl)s1	-11.3	-31.3	1.2	100.4*	5.2	1.1
CCC(=O)c1ccc(OCC(=O)OCC(=O)Nc2sccc2C(N)=O)cc1	-0.6	4.8	1	-4.8	-1.7	1
Cc1ccc2nc(N(CCCN(C)C)C(=O)CN3C(=O)c4ccccc4C3=O)sc2c1	16.9	-36.6	1	8.5	9.8	1
Cc1cccc(OCCCCCNCCO)c1	17.2	·	0.9	99.0*	-3.1	0.9
O=C(O)CC/C(=C\c1cc([N+](=O)[O-])ccc1Cl)c1nc2ccccc2s1	-2.1	-25.4	1	-0.6	-3.2	0.9
Cn1c2ccccc2c(=O)c2c(=O)n(-c3ccccc3)c(C3CCCCC3)nc21	-4.4	7.5	1.1	64.8*	11.6	1.1
COC(=O)C(NNc1ccccc1)(NC(=O)c1cccc(F)c1)C(F)(F)F (stereo not drawn)	15.0	4.7	1.7	5.8	2.6	2.2*
O=C1CSC(c2cccc(Cl)c2Cl)N1c1ccccn1 (stereo not drawn)	37.7	20.7	0.8	90.7*	-3.4	0.9
CCCNC(=S)N1CCC(C(=O)c2ccc(OC)cc2)CC1	14.1	-3.1	0.9	-6.5	5.8	1
Cc1cc(-c2sccc2C)nc(-n2cccc2)n1	67.7*	-1.3	0.9	-2.6	-2.2	0.9
CCc1ccc(OCC(=O)N/N=C/c2cc([N+](=O)[O-])ccc2N2CCCCCC2)cc1	12.4	-9.7	0.9	99.7*	5.4	1
O=C(NNc1ccccc1)C(CCO)C(=O)NNc1ccccc1	26.9	-3.3	1.8	75.5*	3.1	2.4*
O=C(CCN1C(=O)c2cccc3cccc(c23)C1=O)NCc1ccco1	-1.5	-38.0	1	-1.9	2.0	1
O=C(CCC(=O)c1ccc(F)cc1)Nc1cccc(S(=O)(=O)Nc2cccc(Cl)c2)c1	-35.5	-24.4	1	69.2*	-32.6	1
Nc1nc(NS(=O)(=O)c2ccc(Cl)cc2)nn1-c1ccccc1	·	6.9	·	·	1.7	·
O=C(c1ccncc1)c1ccc(N2CCN(C3CC(=O)N(Cc4cccs4)C3=O)CC2)cc1 (stereo not drawn)	-10.7	-4.7	1	18.4	1.6	1
COc1ccccc1-n1cnnc1SCC(=O)NCC1CCCO1 (stereo not drawn)	12.8	18.3	1.1	0.0	4.3	1.1

Source: PubChem BioAssay (several laboratories)
